# Non-standard residues stand in square brackets, D forms with d. No end group written: not given here. *: point of attachment. Biotin = O=C1N[C@H]2[C@H](CS[C@H]2CCCCC(=O)*)N1; pY = N[C@@H](Cc1ccc(OP(=O)(O)O)cc1)C(=O)O; AHA = not defined here
# How the values were obtained:
# EGFR [1] = target: T1, EGFR (Homo sapiens, UniProt P00533); test: HPLC and LC-MS/MS analysis of EGFR kinase reaction with Shc1 Y-Y peptide; format: biochemical; details: no pY-pY peptides detected in HPLC analysis of EGFR reaction (Fig. 2c)
# Grb2 = details: doubly phosphorylated (Tyr239 and Tyr240) Shc1; cited from earlier work
# EGFR [2] = target: T1, EGFR; test: EGFR steady-state kinetics with Shc1 peptides; format: biochemical; details: peptide primed at Tyr240 vs unmodified peptide
# Method in brief: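 Recombinant EGFR kinase domain (residues 696–1022) at 100nM was incubated with Shc1 Tyr239-region peptides carrying added C-terminal lysines (0–12mM) in 50mM Tris pH 7.5, 10mM MgCl₂, 10mM MnCl₂, 2mM DTT with 2μCi γ-³²P-ATP/reaction, 30 min at 30°. Reactions were spotted on P81 paper, washed with 75mM H₃PO₄ and scintillation-counted. Initial rates (<5% substrate consumed) were fitted to Michaelis–Menten by nonlinear least squares; three experiments, each in triplicate.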
# Src = test: HPLC and LC-MS/MS analysis of Src kinase reaction with Shc1 Y-Y peptide; format: biochemical; details: 5μM Src, 500μM Shc1 peptide, 1mM ATP
# Method in brief: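 Recombinant Src (5μM final) was reacted with 500μM unmodified Shc1 peptide and 1mM ATP. Timed aliquots were EDTA-quenched, then run on C18 reversed-phase HPLC (0–30% acetonitrile/0.1% TFA over 30 min, 1.0 ml/min, A220), with peaks assigned from standards. The peak was analysed by nanoflow LC/MS/MS on an Orbitrap with CID and database search (FDR <1.5%, manual check). Site occupancy was taken from spectral counts per pTyr site.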
# [3] = test system: Shc1 phosphorylated at Tyr239 and Tyr240 in MCF10A cells; test: Immunoblot of dual Shc1 phosphorylation in MCF10A cells; format: cell-based; details: dasatinib 250 or 500nM pretreatment 1 hour, then 1ng/mL EGF 3 min
# Method in brief: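 MCF10A cells (STR-authenticated, mycoplasma-free) were kept in HuMEC medium and held 16 h in growth-factor-free medium before pretreatment with test compound and EGF stimulation. Cells were lysed in RIPA buffer containing protease and phosphatase inhibitors. Lysates were separated by SDS-PAGE, transferred to nitrocellulose and immunoblotted with phospho-Shc and total Shc antibodies.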
molecule,measurement,setting,value
PDHQpYYNDAKKK [pY-Y],further phosphorylation by EGFR,EGFR [1],not a substrate for further phosphorylation by EGFR
"doubly phosphorylated Shc1: Shc1 doubly phosphorylated at Tyr239 and Tyr240, literature ref 31 ({Biotin-AHA}-DHQ[pY][pY]NDFPGKE; reading uncertain)",increase in affinity for Grb2 vs phosphorylation at Tyr239 alone,Grb2,3 fold
PDHQYpYNDAKKK [Y-pY],decrease of Km by priming phosphorylation,EGFR [2],approximately 4 fold
PDHQYYNDAKKK [Y-Y],product of Src phosphorylation by HPLC,Src,mono-phosphorylated peptides were the predominant product
"Cc1nc(Nc2ncc(C(=O)Nc3c(C)cccc3Cl)s2)cc(N2CCN(CCO)CC2)n1 [dasatinib, reference compound]",inhibition of EGF-induced dual phosphorylation of Shc1,[3],almost completely abolished

# From publication PMC4824005 (Nature structural & molecular biology, 2015)
